This excerpt belongs to a sample that is enriched for hits.
Candida biofilm = kills Candida albicans biofilms | C. albicans biofilm + clotrimazole, Alamar Blue | inhibition, % at 6 µM | 85,000 compounds, 0.14% hits | AID 834;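 active = inhibition above 20%; inactive = inhibition below 20%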;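 note: preformed 24 hr biofilms exposed to compound for 48 hr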
D1 mod = allosteric modulators of human D1 dopamine receptor. P21728. HEK293 D1, CRE-luciferase, dopamine EC30 potentiation; actives deviate in either direction. B-score at 10 µM. 58,000 compounds, 5.9% hits. AID 641;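 active = luminescence count or its row- and column-corrected plate score outside the 99.7% band of the plate's sample wells, on either side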
Target sequence (P21728 whole entry, looked up): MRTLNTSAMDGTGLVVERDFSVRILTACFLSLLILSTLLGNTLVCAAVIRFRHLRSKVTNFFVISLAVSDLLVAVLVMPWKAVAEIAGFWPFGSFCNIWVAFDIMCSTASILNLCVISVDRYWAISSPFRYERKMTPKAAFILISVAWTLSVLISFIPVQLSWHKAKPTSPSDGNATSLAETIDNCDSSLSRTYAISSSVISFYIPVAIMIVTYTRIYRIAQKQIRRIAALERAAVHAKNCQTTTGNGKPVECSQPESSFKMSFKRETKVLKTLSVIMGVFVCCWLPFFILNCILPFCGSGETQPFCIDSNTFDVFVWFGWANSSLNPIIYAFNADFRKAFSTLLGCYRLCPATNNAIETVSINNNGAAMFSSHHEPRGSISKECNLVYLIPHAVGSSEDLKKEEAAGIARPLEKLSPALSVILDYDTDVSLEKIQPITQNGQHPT
hDAT+cocaine = human DAT dopamine uptake with cocaine, either direction. Q01959. B-score at 10 µM. LLC-PK1 hDAT cells, [14C]-dopamine uptake with cocaine IC80; actives deviate in either direction. 110,000 compounds, 1.3% hits;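 active = Z score or B-score, a plate-position-corrected score, falls beyond the plate's 99.7% confidence bounds, in either direction; inactive = both scores lie inside the 99.7% bounds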
AP complement = orthogonal test for alternative complement pathway inhibitors; Human serum alternative complement pathway, LPS-coated ELISA, C3 deposition; tested in compound mixtures; inhibition, % at 5 µM; 62,000 compounds, 0.08% hits;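 active = inhibition above 30% in each of the two pooled mixtures holding the compound, so the lower value exceeds 30%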
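Medium: diluted human serum in Mg2+-EGTA GVB++. Assay system: human serum complement alternative pathway, C3 deposition onto LPS. Also added: Plate-bound LPS. Technique: Anti-C3 ELISA, OD 450 nm. Measure: percent inhibition. Incubation: 1 h at 37 °C. Dosing: 5 µM each compound, pools of ten, 50 µM per pool.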
MMP13 inh = MMP13 (human) collagenase inhibition | P45452 | MMP-13 fTHP FRET cleavage, Mca fluorescence | inhibition, % at 4 µM | 65,000 compounds, 0.07% hits | AID 570;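 active = inhibition above the mean of compound-free control plate wells plus 3 SD, cut at about 14% in these data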
D1 mod confirm = D1 receptor (human) allosteric modulation, confirmed | HEK293 D1 CRE-luciferase, dopamine EC30 potentiation; stronger effect = higher value | luminescence at 10 µM | shares compounds with D1 mod | 2,200 compounds, 88% hits;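 active = luminescence in either of two replicates above the same-plate mean plus 3 SD of the low-dose dopamine control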
D1 no dopamine = secondary test of D1 modulators: activity without dopamine; HEK293 D1 CRE-luciferase, luminescence, no dopamine; stronger effect = higher value; 1,900 compounds, 0.8% hits; luminescence at 10 µM; shares compounds with D1 mod; in the data active = luminescence above about 3900
Isoprot counter = isoproterenol response counter-screen activity for D1 modulators | shares compounds with D1 mod | HEK293 D1 CRE-luciferase, isoproterenol EC30 counter-screen; stronger effect = higher value | luminescence at 10 µM | 2,200 compounds, 63% hits;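 active = luminescence in either replicate above plate mean of wells with a partly effective reference agonist dose plus 3 SD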;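 note: isoproterenol raises cAMP through native beta-adrenoceptor Gs so signal bypasses D1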
Hits are given with their value; . = inactive; / = no result given.

SMILES | Candida biofilm | D1 mod | hDAT+cocaine | AP complement | MMP13 inh | D1 mod confirm | D1 no dopamine | Isoprot counter
COc1ccc(/C=N/n2c(N)nc3ccccc32)cc1OC | . | 9.5 | . | . | . | 21348 | . | 4316
N[C@H]1CONC1=O | / | / | . | / | / | / | / | /
CCOCCn1c(SCCc2ccccc2)nc2c1c(=O)[nH]c(=O)n2C | . | . | . | . | . | / | / | /
Cc1ccnc(SCCn2c(N3CC(C)CC(C)C3)nc3c2c(=O)n(C)c(=O)n3C)n1 (stereo unspecified) | . | 3.02 | . | . | . | 5916 | . | 2888
O=C(CCS(=O)(=O)Cc1ccc(Cl)cc1)NCCCN1CCOCC1 | . | / | . | / | / | / | / | /
CCOC(=O)c1ccc2c(c1)nc(SCc1cn3ccsc3n1)n2CC | . | 13 | . | . | . | 23916 | . | 8472
COc1ccc(C(=O)N2CCc3cc(OC)c(OC)cc3C2)cc1OC | . | 3.7 | . | . | . | 9712 | . | 3188
COC(=O)c1c(-c2ccc(F)cc2)csc1NC(=O)c1ccco1 | . | 3.3 | . | . | / | 8568 | . | .
O=C(NCc1cccs1)c1ccccc1C(=O)NCc1cccs1 | . | . | . | . | . | / | / | /
N#Cc1c(-c2cccs2)cc(-c2cccnc2)nc1N | / | 18 | . | . | . | 16780 | . | 3548
COc1ccc(C(=O)N2CCN(S(=O)(=O)c3ccc(C)cc3C)CC2)cc1OC | . | 4.7 | . | . | . | 10368 | . | 4316
N#Cc1c(-c2cccs2)cc(-c2ccccn2)nc1N | . | 5.6 | . | . | . | 10756 | . | 3144
COc1ccc(NC(=O)c2cc(-c3cccnc3)nc3ccc(C)cc23)cc1OC | / | / | . | / | / | / | / | /
O=C(Nc1ccccc1)C1=C[C@@H](c2ccc(C(F)(F)F)cc2)C[C@@H](OCCCCO)O1 | / | / | . | / | / | / | / | /
Cc1cc2nc(-c3ccc(NC(=O)C(C)C)cc3)oc2cc1C | / | 5.8 | / | . | . | . | . | .
N=c1n(CCN2CCCCC2)c2ccccc2n1CC(O)COc1ccccc1 (stereo unspecified) | . | . | . | . | . | / | / | /
COc1ccc(-c2nnn(CC(=O)c3c[nH]c4ccccc34)n2)cc1OC | . | 8.1 | . | . | . | 19116 | . | 5892
COc1cccc(C2CC(c3cccc(Br)c3)n3nc(N)nc3N2)c1 (stereo unspecified) | . | 9.3 | . | . | . | 12600 | . | 4148
C=CCn1c(CCCNC(=O)C(C)(C)C)nc2ccccc21 | . | . | . | . | . | / | / | /
c1ccc(-c2oc3ncnc(NCCCn4ccnc4)c3c2-c2ccccc2)cc1 | . | 3.8 | 2.7 | . | . | 9476 | . | 3872
CCOC(=O)CN1C(=O)N[C@@H](c2ccco2)C(C(=O)OC)=C1C | / | / | . | / | / | / | / | /
COc1cc(-c2ccc3oc(-c4ccsc4)c(C#CC4(O)CCCCC4)c3c2)cc(OC)c1OC | / | / | . | / | / | / | / | /
O=C(c1ccccc1)c1coc2ccc(O)c(CN3CCOCC3)c12 | . | 7.6 | . | . | . | 13536 | . | 3372
Cc1cc(C)c2c(n1)sc1c(N3CCN(CCO)CC3)ncnc12 | . | 7.2 | . | . | . | 11076 | . | 4148
CC(C)C[C@H]1COCCS(=O)(=O)N1Cc1cccc(F)c1 | / | / | . | / | / | / | / | /
CCCCSc1nc(CCC)cc(=O)[nH]1 | . | 5.3 | . | . | / | 15600 | . | 3616
CCCCCn1c(N)c(C#N)c2nc3ccccc3nc21 | . | 5 | . | . | . | 13676 | . | .
CCN1CCCC1CNC(=O)CSc1cc(=O)n(CC)c2ccccc12 (stereo unspecified) | . | . | . | . | . | / | / | /
Cc1ccc(Cn2ncc3c(N4CCCC4)ncnc32)cc1 | . | 2.7 | . | . | . | 10768 | . | 3888
CCOc1ccc(-c2nnn(CC(=O)Nc3ccccc3OC)n2)cc1OCC | . | 9.4 | . | . | . | 19984 | . | 4200
